# Data reported in ChEMBL document CHEMBL4689842, “EUbOPEN Chemogenomics Library wave 1” (2021).
# Tests used:
# Assay type in all cases: toxicity, cell-based
# [1] = test system: Fibroblast; assay: Incucyte cell viability with human fibroblast; settings: 10 µM, compound concentration 10 uM; also: filed as whole numbers so only -1 and 0 and 1 occur
# [2] = test system: Fibroblast; assay: Multiplex assay against human fibroblast
# Procedure, shortened: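 Hoechst33342, BioTracker Green Microtubule Cytoskeleton Dye, MitoTracker Red and Annexin V Alexa Fluor 680 were added to live cells at seeding, and imaging on a CQ1 microscope at 37°C and 5% CO2 followed compound addition. Gating by CellPathfinder machine learning separated cells into Hoechst high-intensity objects or normal cells, then normal cells into healthy, pyknosed or fragmented nuclei, then pyknosed cells into mitotic or apoptotic. Per cents of healthy-nucleus cells are reported for the tubulin, mitochondrial-mass and membrane-permeability phenotypes.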
# [3] = test system: U2OS; assay: Incucyte cell viability with U2OS; settings: human, 10 µM, compound concentration 10 uM; also: filed as whole numbers so only -1 and 0 and 1 occur
# [4] = 0 h, replicate number 1, timepoint 0 hours
# [5] = 12 h, replicate number 1, timepoint 12 hours
# [6] = 18 h, replicate number 1, timepoint 18 hours
# [7] = 24 h, replicate number 1, timepoint 24 hours
# [8] = 12 h, 1 µM, compound concentration 1 uM, replicate 1
# [9] = 12 h, 1 µM, compound concentration 1 uM, replicate 2
# [10] = 12 h, 10 µM, compound concentration 10 uM, replicate 1
# [11] = 12 h, 10 µM, compound concentration 10 uM, replicate 2
# [12] = 24 h, 1 µM, compound concentration 1 uM, replicate 1
# [13] = 24 h, 1 µM, compound concentration 1 uM, replicate 2
# [14] = 24 h, 10 µM, compound concentration 10 uM, replicate 1
# [15] = 24 h, 10 µM, compound concentration 10 uM, replicate 2
# [16] = 48 h, 1 µM, compound concentration 1 uM, replicate 1
# [17] = 48 h, 1 µM, compound concentration 1 uM, replicate 2
# [18] = 48 h, 10 µM, compound concentration 10 uM, replicate 1
# [19] = 48 h, 10 µM, compound concentration 10 uM, replicate 2
smiles,measurement,setting,value
CCCCN(CC)c1nc(C)nc2c1c(C)cn2-c1c(C)cc(C)cc1C.Cl,Growth Rate,[1]; [4],1
same,Growth Rate,"[1]; 6 h, replicate number 1, timepoint 6 hours",0
same,Growth Rate,[1]; [5],0
same,Growth Rate,[1]; [6],0
same,Growth Rate,[1]; [7],0
same,Population Apoptotic (%),[2]; [8],63%
same,Population Fragmented Nuclei (%),[2]; [8],23%
same,Population Healthy Nuclei (%),[2]; [8],44%
same,Population Hoechst High Intensity Objects (%),[2]; [8],11%
same,Population Membrane Permeable-Phenotype (%),[2]; [8],27%
same,Population Mitochondria Different-Phenotype (%),[2]; [8],9%
same,Population Mitotic Cells (%),[2]; [8],36%
same,Population Normal (%),[2]; [8],88%
same,Population Pyknosed Nuclei (%),[2]; [8],31%
same,Population Tubulin-Different-Phenotype (%),[2]; [8],46%
same,Total Cell Count,[2]; [8],108
same,Population Apoptotic (%),[2]; [9],55%
same,Population Fragmented Nuclei (%),[2]; [9],13%
same,Population Healthy Nuclei (%),[2]; [9],77%
same,Population Hoechst High Intensity Objects (%),[2]; [9],3%
same,Population Membrane Permeable-Phenotype (%),[2]; [9],5%
same,Population Mitochondria Different-Phenotype (%),[2]; [9],8%
same,Population Mitotic Cells (%),[2]; [9],44%
same,Population Normal (%),[2]; [9],96%
same,Population Pyknosed Nuclei (%),[2]; [9],9%
same,Population Tubulin-Different-Phenotype (%),[2]; [9],14%
same,Total Cell Count,[2]; [9],95
same,Population Apoptotic (%),[2]; [10],57%
same,Population Fragmented Nuclei (%),[2]; [10],30%
same,Population Healthy Nuclei (%),[2]; [10],37%
same,Population Hoechst High Intensity Objects (%),[2]; [10],13%
same,Population Membrane Permeable-Phenotype (%),[2]; [10],32%
same,Population Mitochondria Different-Phenotype (%),[2]; [10],16%
same,Population Mitotic Cells (%),[2]; [10],42%
same,Population Normal (%),[2]; [10],86%
same,Population Pyknosed Nuclei (%),[2]; [10],31%
same,Population Tubulin-Different-Phenotype (%),[2]; [10],84%
same,Total Cell Count,[2]; [10],76
same,Population Apoptotic (%),[2]; [11],20%
same,Population Fragmented Nuclei (%),[2]; [11],9%
same,Population Healthy Nuclei (%),[2]; [11],83%
same,Population Hoechst High Intensity Objects (%),[2]; [11],6%
same,Population Membrane Permeable-Phenotype (%),[2]; [11],4%
same,Population Mitochondria Different-Phenotype (%),[2]; [11],55%
same,Population Mitotic Cells (%),[2]; [11],80%
same,Population Normal (%),[2]; [11],93%
same,Population Pyknosed Nuclei (%),[2]; [11],6%
same,Population Tubulin-Different-Phenotype (%),[2]; [11],19%
same,Total Cell Count,[2]; [11],78
same,Population Apoptotic (%),[2]; [12],57%
same,Population Fragmented Nuclei (%),[2]; [12],30%
same,Population Healthy Nuclei (%),[2]; [12],49%
same,Population Hoechst High Intensity Objects (%),[2]; [12],11%
same,Population Membrane Permeable-Phenotype (%),[2]; [12],21%
same,Population Mitochondria Different-Phenotype (%),[2]; [12],8%
same,Population Mitotic Cells (%),[2]; [12],42%
same,Population Normal (%),[2]; [12],88%
same,Population Pyknosed Nuclei (%),[2]; [12],20%
same,Population Tubulin-Different-Phenotype (%),[2]; [12],36%
same,Total Cell Count,[2]; [12],107
same,Population Apoptotic (%),[2]; [13],29%
same,Population Fragmented Nuclei (%),[2]; [13],13%
same,Population Healthy Nuclei (%),[2]; [13],70%
same,Population Hoechst High Intensity Objects (%),[2]; [13],5%
same,Population Membrane Permeable-Phenotype (%),[2]; [13],3%
same,Population Mitochondria Different-Phenotype (%),[2]; [13],6%
same,Population Mitotic Cells (%),[2]; [13],70%
same,Population Normal (%),[2]; [13],94%
same,Population Pyknosed Nuclei (%),[2]; [13],15%
same,Population Tubulin-Different-Phenotype (%),[2]; [13],7%
same,Total Cell Count,[2]; [13],116
same,Population Apoptotic (%),[2]; [14],73%
same,Population Fragmented Nuclei (%),[2]; [14],30%
same,Population Healthy Nuclei (%),[2]; [14],47%
same,Population Hoechst High Intensity Objects (%),[2]; [14],26%
same,Population Membrane Permeable-Phenotype (%),[2]; [14],14%
same,Population Mitochondria Different-Phenotype (%),[2]; [14],32%
same,Population Mitotic Cells (%),[2]; [14],26%
same,Population Normal (%),[2]; [14],73%
same,Population Pyknosed Nuclei (%),[2]; [14],21%
same,Population Tubulin-Different-Phenotype (%),[2]; [14],88%
same,Total Cell Count,[2]; [14],97
same,Population Apoptotic (%),[2]; [15],25%
same,Population Fragmented Nuclei (%),[2]; [15],8%
same,Population Healthy Nuclei (%),[2]; [15],80%
same,Population Hoechst High Intensity Objects (%),[2]; [15],4%
same,Population Membrane Permeable-Phenotype (%),[2]; [15],3%
same,Population Mitochondria Different-Phenotype (%),[2]; [15],54%
same,Population Mitotic Cells (%),[2]; [15],75%
same,Population Normal (%),[2]; [15],95%
same,Population Pyknosed Nuclei (%),[2]; [15],11%
same,Population Tubulin-Different-Phenotype (%),[2]; [15],21%
same,Total Cell Count,[2]; [15],74
same,Population Apoptotic (%),[2]; [16],50%
same,Population Fragmented Nuclei (%),[2]; [16],24%
same,Population Healthy Nuclei (%),[2]; [16],61%
same,Population Hoechst High Intensity Objects (%),[2]; [16],16%
same,Population Membrane Permeable-Phenotype (%),[2]; [16],13%
same,Population Mitochondria Different-Phenotype (%),[2]; [16],6%
same,Population Mitotic Cells (%),[2]; [16],50%
same,Population Normal (%),[2]; [16],83%
same,Population Pyknosed Nuclei (%),[2]; [16],14%
same,Population Tubulin-Different-Phenotype (%),[2]; [16],32%
same,Total Cell Count,[2]; [16],118
same,Population Apoptotic (%),[2]; [17],100%
same,Population Fragmented Nuclei (%),[2]; [17],26%
same,Population Healthy Nuclei (%),[2]; [17],71%
same,Population Hoechst High Intensity Objects (%),[2]; [17],6%
same,Population Membrane Permeable-Phenotype (%),[2]; [17],6%
same,Population Mitochondria Different-Phenotype (%),[2]; [17],4%
same,Population Mitotic Cells (%),[2]; [17],0%
same,Population Normal (%),[2]; [17],93%
same,Population Pyknosed Nuclei (%),[2]; [17],2%
same,Population Tubulin-Different-Phenotype (%),[2]; [17],46%
same,Total Cell Count,[2]; [17],93
same,Population Apoptotic (%),[2]; [18],75%
same,Population Fragmented Nuclei (%),[2]; [18],43%
same,Population Healthy Nuclei (%),[2]; [18],51%
same,Population Hoechst High Intensity Objects (%),[2]; [18],20%
same,Population Membrane Permeable-Phenotype (%),[2]; [18],13%
same,Population Mitochondria Different-Phenotype (%),[2]; [18],18%
same,Population Mitotic Cells (%),[2]; [18],25%
same,Population Normal (%),[2]; [18],79%
same,Population Pyknosed Nuclei (%),[2]; [18],4%
same,Population Tubulin-Different-Phenotype (%),[2]; [18],60%
same,Total Cell Count,[2]; [18],104
same,Population Apoptotic (%),[2]; [19],66%
same,Population Fragmented Nuclei (%),[2]; [19],46%
same,Population Healthy Nuclei (%),[2]; [19],50%
same,Population Hoechst High Intensity Objects (%),[2]; [19],12%
same,Population Membrane Permeable-Phenotype (%),[2]; [19],20%
same,Population Mitochondria Different-Phenotype (%),[2]; [19],10%
same,Population Mitotic Cells (%),[2]; [19],33%
same,Population Normal (%),[2]; [19],87%
same,Population Pyknosed Nuclei (%),[2]; [19],3%
same,Population Tubulin-Different-Phenotype (%),[2]; [19],89%
same,Total Cell Count,[2]; [19],189
same,Growth Rate,[3]; [4],0
same,Growth Rate,"[3]; 6 h, replicate number 2, timepoint 6 hours",1
same,Growth Rate,[3]; [5],0
same,Growth Rate,[3]; [6],0
same,Growth Rate,"[3]; 18 h, replicate number 2, timepoint 18 hours",1
same,Growth Rate,[3]; [7],0
same,Growth Rate,"[3]; 24 h, replicate number 2, timepoint 24 hours",1
